Activity calls are given as the source filed them. The rule behind the calls is not given here.
Tests used:
[1] = tested on: NCI-H460; experiment: Cell cycle arrest in human NCI-H460 cells assessed as accumulation at G2/M phase at 0.1 uM by flow cytometry; format: functional
Summary of the method: (§1)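 NCI-H460 cells taken at 75-85% confluency, seeded at 2.5 × 10^5 cells per 60 mm dish and left to reattach overnight. Treated overnight in complete RPMI 1640 at 10 µg/mL final (test agents) or 0.1 µM final (positive control), with DMSO ≤0.1 vol %. Harvested by trypsin, PBS-rinsed, resuspended in Krishan's buffer, then DNA-content flow cytometry gave G1/S/G2/M percentages.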

[2] = tested on: NCI-H460; experiment: Cell cycle arrest in human NCI-H460 cells assessed as accumulation at G1 phase at 0.1 uM by flow cytometry; format: functional; summary of the method: as §1
[3] = tested on: NCI-H460; experiment: Cell cycle arrest in human NCI-H460 cells assessed as accumulation at S phase at 0.1 uM by flow cytometry; format: functional; summary of the method: as §1
[4] = tested on: MCF7; experiment: Cytotoxicity against human MCF7 cells after 48 hrs by MTT assay; format: functional, cell-based; settings: MCF7, 48 h
Summary of the method: (§2)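 MCF-7, NCI-H460 and SF-268 cells were exposed to serial dilutions for 48 h in RPMI 1640 with 10% fetal bovine serum. Viability was read by MTT colorimetric assay, and IC50 was taken as the concentration giving 50% inhibition of proliferation/survival.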

[5] = tested on: NCI-H460; experiment: Cytotoxicity against human NCI-H460 cells after 48 hrs by MTT assay; format: functional, cell-based; settings: NCI-H460, 48 h; summary of the method: as §2
[6] = tested on: SF-268; experiment: Cytotoxicity against human SF268 cells after 48 hrs by MTT assay; format: functional, cell-based; settings: SF-268, 48 h; summary of the method: as §2
[7] = tested on: NCI-H460; experiment: Cell cycle arrest in human NCI-H460 cells assessed as accumulation at G1 phase at 10 ug/mL by flow cytometry; format: functional; summary of the method: as §1
[8] = tested on: NCI-H460; experiment: Cell cycle arrest in human NCI-H460 cells assessed as accumulation at S phase at 10 ug/mL by flow cytometry; format: functional; summary of the method: as §1
[9] = tested on: NCI-H460; experiment: Cell cycle arrest in human NCI-H460 cells assessed as accumulation at G2/M phase at 10 ug/mL by flow cytometry; format: functional; summary of the method: as §1
[10] = tested on: NCI-H460; experiment: Cell cycle arrest in human NCI-H460 cells assessed as accumulation at S phase at 3 uM by flow cytometry
[11] = tested on: NCI-H460; experiment: Cell cycle arrest in human NCI-H460 cells assessed as accumulation at G2/M phase at 3 uM by flow cytometry
[12] = tested on: NCI-H460; experiment: Cell cycle arrest in human NCI-H460 cells assessed as accumulation at G1 phase at 3 uM by flow cytometry
[13] = tested on: MCF7; experiment: Cytotoxicity against human MCF7 cells at 10 ug/mL after 48 hrs by MTT assay; format: functional, cell-based
[14] = tested on: SF-268; experiment: Cytotoxicity against human SF268 cells at 10 ug/mL after 48 hrs by MTT assay; format: functional, cell-based
[15] = tested on: NCI-H460; experiment: Cytotoxicity against human NCI-H460 cells at 10 ug/mL after 48 hrs by MTT assay; format: functional, cell-based

Row | SMILES | IC50 [4] [µM] | IC50 [5] [µM] | IC50 [6] [µM] | other results
1 | CC(=O)O[C@H]1C(=O)[C@@]2(C)[C@H]([C@H](OC(=O)c3ccccc3)[C@]3(O)C[C@H](OC(=O)[C@H](O)[C@@H](NC(=O)c4ccccc4)c4ccccc4)C(C)=C1C3(C)C)[C@]1(OC(C)=O)CO[C@@H]1C[C@@H]2O [PACLITAXEL] | 0.0112 | – | – | Activity [1]: 70.5%; Activity [2]: 15.5%; Activity [3]: 14%
2 | COC1=C(c2ccccc2)C(=O)C(OC)=C(c2ccccc2)C1=O [BETULINAN A] | 8.7 | 58.4 | 28 | –
3 | C=C1C(=O)C[C@H]2[C@@H]3CC[C@H](C(=O)OC)[C@]12CC3(C)C | 16.7 | 9.4 | 10.2 | –
4 | CC1(C)C[C@]23[C@@H]4COC(=O)[C@H]2CC[C@H]1[C@@H]3CC4=O [QUADRONE] | 14.3 | 12.4 | 16.9 | Activity [7]: 38.8%; Activity [8]: 6.3%; Activity [9]: 54.8%
5 | COC(=O)Nc1nc2cc(C(=O)c3cccs3)ccc2[nH]1 [NOCODAZOLE] | – | – | – | Activity [10]: 6.9%; Activity [11]: 80.1%; Activity [12]: 13%
6 | CC1(C)C[C@]23[C@@H](C(=O)O)CC[C@H]1[C@@H]2CC(=O)[C@@H]3CO | 16.5 | 14.5 | 7.8 | –
7 | C=CC(C)(C)c1[nH]c2ccccc2c1C1=C(OC)C(=O)C(c2c[nH]c3ccccc23)=C(OC)C1=O | 4.1 | 24.2 | 25.7 | –
8 | COC[C@H]1C(=O)C[C@H]2[C@@H]3CC[C@H](C(=O)O)[C@]12CC3(C)C | 20.6 | 19.4 | 21.4 | Activity [7]: 44.3%; Activity [8]: 21.4%; Activity [9]: 34.3%
9 | COC1=C(c2c[nH]c3ccccc23)C(=O)C(OC)=C(c2c[nH]c3ccccc23)C1=O [ASTERRIQUINONE D] | 17.7 | 19.9 | 15.8 | –
10 | C=C1C(=O)C[C@H]2[C@@H]3CC[C@H](C(=O)O)[C@]12CC3(C)C | 24.1 | 10.6 | 14.7 | Activity [7]: 40.7%; Activity [8]: 16%; Activity [9]: 43.7%
11 | COC(=O)C1(c2c[nH]c3ccccc23)C(=O)C(OC)=C(c2c[nH]c3ccccc23)C1=O (stereo unspecified) [ASTERREDIONE] | 25.2 | 17.4 | 20.7 | –
12 | CC1C(=O)C[C@H]2[C@@H]3CC[C@H](C(=O)O)[C@]12CC3(C)C (stereo partly specified) | – | – | – | Activity [13]: inactive; Activity [14]: inactive; Activity [15]: inactive

Source: ChEMBL document CHEMBL1147262, “Cytotoxic constituents of Aspergillus terreus from the rhizosphere of Opuntia versicolor of the Sonoran Desert” (J Nat Prod, 2003)
